This is a sample that favours compounds with a hit; in the whole collection about 3% have one here.
DNA FID counter: compounds displacing fluorescent DNA intercalator, primary screen, artefact control for HCV NS3 helicase inhibitor project, biochemical, FID fluorescence; DNA fluorescent intercalator displacement; inhibition, % at 7.9 µM; 0.17% of 290,000 active; AID 1845, 2009; in the data active = inhibition above about 37%;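 also: higher means more ethidium bromide displaced from hairpin DNA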
SR-BI HDL uptake: inhibitors of SR-BI mediated HDL lipid uptake, primary screen, ldlA[mSR-BI] cells, fluorescence, single point | ldlA[mSR-BI] CHO cells, DiI-HDL uptake fluorescence, 3 h | Scavenger receptor class B member 1 (Mus musculus), Q61009 | 0.96% of 320,000 active | inhibition, % at 12.5 µM;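 active = mean replicate inhibition of at least 70% and a set share of replicates each scoring 70 or more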
Kir21 inh: inhibitors of mouse Kir2.1 inward-rectifier potassium channel; HEK293-Kir2.1, FluxOR thallium flux fluorescence; active compounds read low; 0.85% of 310,000 active; AID 1672, 2009; Inward rectifier potassium channel 2 (Mus musculus), P35561; B-score at 10 µM;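 active = fluorescence ratio B-score at or below minus 3 SD of library scores, with starting-brightness B-score within 2 SD, cut at about -4.2 in these data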;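 also: channel flux triggered by added potassium and thallium sulfate stimulus; B-score of peak minus minimum fluorescence over baseline after thallium stimulus; more negative B-score means stronger Kir2.1 block with less thallium influx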
ANO1 activ: TMEM16A chloride channel activators or potentiators, primary screen, cell-based, HTS; Anoctamin-1 (Mus musculus), Q8BHY3; HEK293 TMEM16A/YFP-H148Q/I152L, iodide quench fluorescence; active compounds read low; B-score at 10 µM; 0.3% of 340,000 active;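 active = fluorescence-ratio B-score plate-corrected deviation score at least 3 library SD below zero, with starting fluorescence score within 5 deviations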;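 also: channel opened by trigger with iodide after compound preincubation; score built on the fluorescence ratio of max minus min over baseline; more negative score means more quench and so TMEM16A activation or potentiation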
Target sequence (Q8BHY3 whole entry, looked up): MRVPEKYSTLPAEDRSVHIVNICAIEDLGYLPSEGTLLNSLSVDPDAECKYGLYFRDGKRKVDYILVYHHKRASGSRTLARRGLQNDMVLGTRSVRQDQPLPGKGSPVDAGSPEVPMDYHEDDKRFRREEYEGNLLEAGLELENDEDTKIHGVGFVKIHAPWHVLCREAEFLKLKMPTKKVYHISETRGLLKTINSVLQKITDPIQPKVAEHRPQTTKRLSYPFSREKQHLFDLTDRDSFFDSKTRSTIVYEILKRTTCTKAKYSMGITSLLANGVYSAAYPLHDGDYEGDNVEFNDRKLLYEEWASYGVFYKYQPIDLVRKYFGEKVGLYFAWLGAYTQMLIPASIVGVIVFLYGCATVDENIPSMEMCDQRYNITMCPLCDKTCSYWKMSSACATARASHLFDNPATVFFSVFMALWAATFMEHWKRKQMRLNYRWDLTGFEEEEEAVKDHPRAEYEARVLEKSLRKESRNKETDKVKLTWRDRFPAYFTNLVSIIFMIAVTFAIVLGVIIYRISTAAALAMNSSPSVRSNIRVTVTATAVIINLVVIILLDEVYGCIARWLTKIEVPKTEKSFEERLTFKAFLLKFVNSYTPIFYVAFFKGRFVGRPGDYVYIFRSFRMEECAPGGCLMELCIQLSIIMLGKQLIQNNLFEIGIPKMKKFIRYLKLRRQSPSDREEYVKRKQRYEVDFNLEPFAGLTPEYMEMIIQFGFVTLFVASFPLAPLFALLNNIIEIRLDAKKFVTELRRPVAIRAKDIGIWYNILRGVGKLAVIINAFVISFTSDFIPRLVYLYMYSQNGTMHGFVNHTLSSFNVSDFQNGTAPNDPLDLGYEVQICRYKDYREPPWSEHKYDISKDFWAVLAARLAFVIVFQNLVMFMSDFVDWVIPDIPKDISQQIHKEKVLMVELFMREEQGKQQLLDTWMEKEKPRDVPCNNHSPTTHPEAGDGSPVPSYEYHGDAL
SR-BI uptake up: activators of SR-BI mediated DiI-HDL uptake, primary screen, ldlA[mSR-BI] CHO cells, DiI fluorescence | AID 504775, 2011 | activation, % at 12.5 µM | 0.096% of 320,000 active | 3 h; 100 = double the neutral-control signal;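 active = mean replicate activation of at least 60% and every replicate at or above 60%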
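System: CHO ldlA[mSR-BI] cells / Medium: HEPES-buffered (25 mM, pH 7.4) F12 plus 0.5% BSA / Probe or stimulus: labelled HDL, 10 µg/mL / Doses: single compound concentration, delivered by pin transfer / Schedule: 3 h, 37 °C / Measured by: DiI fluorescence, bottom read / Measure: cell-associated DiI fluorescence as measure of HDL uptake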
ANO1 block: TMEM16A chloride channel inhibitors, primary screen, cell-based, HTS; HEK293 TMEM16A/YFP iodide influx fluorescence, ionomycin; normalized B-score (activity score, 25-100; higher = stronger inhibition) at 10 µM; 1.2% of 310,000 active;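 active = ratio plate-corrected score three or more library SD toward inhibition, starting fluorescence score within five deviations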;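 also: score derived from kinetic fluorescence span divided by baseline fluorescence per well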
Numbers stand for hits.

What do the screens show for `CCCCCC(=O)Nc1nc(C)c(-c2csc(Nc3ccc(Cl)cc3)n2)s1`?
DNA FID counter: inactive; SR-BI HDL uptake: 96.4; Kir21 inh: inactive; ANO1 activ: inactive; SR-BI uptake up: inactive; ANO1 block: inactive

How did CN(C)c1nnnn1Cc1ccccc1 do in these assays?
DNA FID counter: inactive; SR-BI HDL uptake: inactive; Kir21 inh: inactive; ANO1 activ: inactive; SR-BI uptake up: inactive; ANO1 block: inactive

How did CCCC(C)C(=O)Nc1nc(C)c(-c2csc(Nc3cc(Cl)ccc3C)n2)s1 (configuration not stated) do in these assays?
DNA FID counter: inactive; SR-BI HDL uptake: 82.2; Kir21 inh: inactive; ANO1 activ: inactive; SR-BI uptake up: inactive; ANO1 block: inactive

How did Cn1cc(CN2CCC(C(=O)Nc3cccc(-c4cccc(F)c4)c3)CC2)cn1 do in these assays?
DNA FID counter: inactive; SR-BI HDL uptake: inactive; Kir21 inh: inactive; ANO1 activ: inactive; SR-BI uptake up: inactive; ANO1 block: inactive

How did COc1cc(-c2noc(C)c2/C=C/c2ccc(OC(C)=O)cc2)cc(OC)c1OC do in these assays?
DNA FID counter: inactive; SR-BI HDL uptake: 75; Kir21 inh: inactive; ANO1 activ: inactive; SR-BI uptake up: inactive; ANO1 block: inactive

Results for O=C(Nc1ccc(NC(=O)c2ccccc2F)cn1)c1ccco1 ?
DNA FID counter: inactive; Kir21 inh: inactive; ANO1 activ: inactive; ANO1 block: inactive

What do the screens show for `CCOc1ccc(N2CC(C(=O)Nc3ccc(S(=O)(=O)NCC4CCCO4)cc3)CC2=O)cc1` (configuration not stated)?
DNA FID counter: inactive; Kir21 inh: inactive; ANO1 activ: inactive; ANO1 block: inactive

What do the screens show for `O=C(Nc1ccc(-c2ccccc2)cc1)c1ccc2c(c1)S(=O)(=O)c1ccccc1C2=O`?
SR-BI HDL uptake: 84.3; Kir21 inh: inactive; ANO1 activ: inactive; SR-BI uptake up: inactive; ANO1 block: inactive

What do the screens show for `N#CC(C#N)=C1SC(=Nc2ccccc2)C(=Nc2ccccc2)N1c1ccccc1`?
SR-BI HDL uptake: inactive; ANO1 activ: inactive; SR-BI uptake up: inactive

How did COc1ccc(C(=O)N/N=C/c2ccccc2OC(=O)c2ccccc2)cc1 do in these assays?
DNA FID counter: inactive; SR-BI HDL uptake: inactive; Kir21 inh: inactive; ANO1 activ: inactive; SR-BI uptake up: inactive; ANO1 block: inactive

Results for O=C(/C=C/c1cccc(C(F)(F)F)c1)Nc1cccc(C(F)(F)F)c1 ?
DNA FID counter: inactive; SR-BI HDL uptake: inactive; Kir21 inh: inactive; ANO1 activ: -7.2; SR-BI uptake up: inactive; ANO1 block: 100

Results for COc1ccc(CN(C)CC(=O)Nc2cccc(S(N)(=O)=O)c2)c(OC)c1OC ?
DNA FID counter: inactive; Kir21 inh: inactive; ANO1 activ: inactive; ANO1 block: inactive

Results for COc1ccc(CC(C)N2CCN(Cc3ccccc3)CC2)cc1OC (configuration not stated) ?
DNA FID counter: 38; Kir21 inh: inactive; ANO1 activ: inactive; ANO1 block: inactive

What do the screens show for `Cc1cc(C)cc(NC(=O)c2cc3c(=O)n4ccccc4nc3s2)c1`?
DNA FID counter: inactive; SR-BI HDL uptake: 78; Kir21 inh: inactive; ANO1 activ: inactive; SR-BI uptake up: inactive; ANO1 block: inactive

How did CCCCCCCCCCn1c2c(c(=N)c3c1CCC3)CCC2 do in these assays?
DNA FID counter: inactive; SR-BI HDL uptake: inactive; Kir21 inh: -8.6; ANO1 activ: inactive; SR-BI uptake up: inactive; ANO1 block: 100

What do the screens show for `CCOc1c(Br)cc(CNCc2cccs2)cc1OC`?
DNA FID counter: inactive; SR-BI HDL uptake: inactive; Kir21 inh: inactive; ANO1 activ: inactive; SR-BI uptake up: inactive; ANO1 block: inactive

Results for COc1ccccc1/C=C1\SC(=S)N(CCC(=O)NCCCn2ccnc2)C1=O ?
DNA FID counter: inactive; SR-BI HDL uptake: inactive; Kir21 inh: -4.5; ANO1 activ: inactive; SR-BI uptake up: inactive; ANO1 block: inactive

What do the screens show for `CCN(CC)C(=O)CN(c1cc2c(cc1OC)oc1ccccc12)S(=O)(=O)c1ccccc1`?
DNA FID counter: inactive; SR-BI HDL uptake: inactive; ANO1 activ: inactive; SR-BI uptake up: inactive; ANO1 block: 100

What do the screens show for `Cc1nnc(C)c2c(C)n(C(c3ccccc3)c3ccccc3)c(C)c12`?
DNA FID counter: inactive; SR-BI HDL uptake: inactive; Kir21 inh: -4.5; ANO1 activ: inactive; SR-BI uptake up: inactive; ANO1 block: inactive

Results for CCC1(C)Cc2c(C#N)c(N)sc(=S)c2CO1 (configuration not stated) ?
DNA FID counter: inactive; SR-BI HDL uptake: inactive; Kir21 inh: inactive; ANO1 activ: -25.1; SR-BI uptake up: inactive; ANO1 block: inactive

Results for N#Cc1c2ccc([N+](=O)[O-])cc2[n+]([O-])n1-c1ccccc1 ?
SR-BI HDL uptake: inactive; ANO1 activ: inactive; SR-BI uptake up: inactive

How did Cc1ccc(CNC(=O)c2ccc(CNS(=O)(=O)c3ccc4c(c3)C(C)(C)C(=O)N4C)cc2)o1 do in these assays?
DNA FID counter: inactive; SR-BI HDL uptake: inactive; Kir21 inh: inactive; ANO1 activ: inactive; SR-BI uptake up: inactive; ANO1 block: inactive

What do the screens show for `CCCCCCCCCn1c2c(c(=N)c3c1CCC3)CCCC2`?
DNA FID counter: inactive; SR-BI HDL uptake: inactive; Kir21 inh: -15; ANO1 activ: inactive; SR-BI uptake up: inactive

How did O=[N+]([O-])c1cc([N+](=O)[O-])c2cccnc2c1Oc1ccccc1O do in these assays?
DNA FID counter: inactive; SR-BI HDL uptake: inactive; Kir21 inh: -8.9; ANO1 activ: inactive; SR-BI uptake up: inactive; ANO1 block: inactive

Results for COc1ccc(NC(=O)NNC(=O)CCc2ccc(O)c(O)c2)cc1OC ?
DNA FID counter: inactive; SR-BI HDL uptake: inactive; Kir21 inh: inactive; ANO1 activ: inactive; SR-BI uptake up: inactive; ANO1 block: inactive

What do the screens show for `CC(=O)c1sc(NC(=O)c2cc(-c3ccccc3)nn2-c2ccccc2)nc1C`?
DNA FID counter: inactive; SR-BI HDL uptake: 80; Kir21 inh: inactive; ANO1 activ: inactive; SR-BI uptake up: inactive; ANO1 block: inactive

Results for COc1ccc(/C=C2\Sc3ccc(C(=O)NCCCN4CCCC4)cc3N(C)C2=O)cc1OC ?
DNA FID counter: inactive; SR-BI HDL uptake: 78; Kir21 inh: inactive; ANO1 activ: inactive; SR-BI uptake up: inactive; ANO1 block: inactive

What do the screens show for `Cc1ccc(OCC(=O)NNC(=O)C(C)Sc2ncnc3sc(C)c(C)c23)cc1` (configuration not stated)?
DNA FID counter: inactive; SR-BI HDL uptake: inactive; Kir21 inh: inactive; ANO1 activ: inactive; SR-BI uptake up: inactive; ANO1 block: 100

How did CC(C)c1nc2n[nH]c(N)c2c2c1CCCC2 do in these assays?
DNA FID counter: inactive; SR-BI HDL uptake: inactive; Kir21 inh: -6.8; ANO1 activ: inactive; SR-BI uptake up: inactive; ANO1 block: inactive

Bioassay records deposited in PubChem BioAssay by several laboratories.
